Data set [1] concerns Mus musculus. Briefly: Toxicity in mouse B16 cells allografted mouse at 130 mg/kg, ip qd for 9 days. Also noted: dose 130 mg/kg, route intraperitoneal. The note with it: in vivo, 216 h. It counts as organism-based. Put shortly:
(§1)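 Mice bearing B16 melanoma, dosed ip once daily for 9 days from 24 h after tumor implantation. Toxicity is recorded as the average body weight change at the end of drug treatment.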

For data set [2], the system named is P388. Briefly: Antitumor activity against mouse P388 cells allografted mouse assessed as host survival at 100 mg/kg, ip qd for 9 days relative to control. To be noted: route intraperitoneal. Type of data set: functional. Put shortly:
(§2)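 NCI protocol: groups of five to ten mice inoculated ip with approximately 10^6 P-388 or L1210 cells. Drug given over a range of dose levels starting 24 h after implantation, once daily for 9 consecutive days. Survival expressed as %T/C = (average survival of treated)/(average survival of control) × 100.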

Data set [3] concerns L1210. Briefly: Antitumor activity against mouse L1210 cells allografted mouse assessed as host survival at 100 mg/kg, ip qd for 9 days relative to control. Type of data set: functional. To be noted: route intraperitoneal. Put shortly:
as §2

Data set [4] deals with B16. As to the kind of experiment: Antitumor activity against mouse B16 cells allografted mouse assessed as host survival at 216 mg/kg, ip qd for 9 days relative to control. It counts as functional. To be noted: route intraperitoneal. Put shortly: (§3)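 B16 melanoma-bearing mice given drug ip once daily for 9 days, starting 24 h after tumor implantation. Read-out is average survival in days, expressed as %T/C = (average survival of treated mice)/(average survival of control mice) × 100.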

A short description of data set [5]: Binding affinity to synthetic melanin at 5.8 mg/100 mL after 15 mins by UV-spectroscopic analysis. It counts as physicochemical. The note with it: 0.25 h. In short, it runs like this: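 Synthetic melanin was made from DL-Dopa with tyrosinase in 0.1 M phosphate pH 6.6 at 37 °C for 4 h. Melanin suspension (1.1 mg dry weight) was mixed with phosphate buffer (0.05 M, pH 6.4, 5% Me2SO), water, and 1 mL of drug solution (5.8 mg/100 mL). The mixture was shaken 15 min at room temperature and filtered. Unbound drug in the filtrate was measured by UV against a drug-free blank.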

For data set [6], the system named is B16. Briefly: Antitumor activity against mouse B16 cells allografted mouse assessed as host survival at 360 mg/kg, ip qd for 9 days relative to control. It counts as functional. The note with it: route intraperitoneal. Put shortly:
as §3

Data set [7] relates to Mus musculus. Briefly: Toxicity in mouse B16 cells allografted mouse at 216 mg/kg, ip qd for 9 days. It counts as organism-based. On the set-up: dose 216 mg/kg, route intraperitoneal. The note with it: in vivo, 216 h. Put shortly: as §1
Data set [8] concerns Mus musculus. Briefly: Toxicity in mouse B16 cells allografted mouse at 360 mg/kg, ip qd for 9 days. Type of data set: organism-based. On the set-up: dose 360 mg/kg, route intraperitoneal. To be noted: in vivo, 216 h. In short, it runs like this:
as §1

The subject of data set [9] is B16. Briefly: Antitumor activity against mouse B16 cells allografted mouse assessed as host survival at 130 mg/kg, ip qd for 9 days relative to control. The note with it: route intraperitoneal. Type of data set: functional. In short, it runs like this: as §3
Data set [10] deals with P388. As to the kind of experiment: Antitumor activity against mouse P388 cells allografted mouse assessed as host survival at 60 mg/kg, ip qd for 9 days relative to control. It counts as functional. To be noted: route intraperitoneal. Put shortly: as §2
Data set [11] deals with Mus musculus. Briefly: Toxicity in mouse P388 cells allografted mouse at 20 mg/kg, ip qd for 9 days. Type of data set: organism-based. On the set-up: dose 20 mg/kg, route intraperitoneal. To be noted: in vivo, 216 h. Put shortly:
(§4)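 NCI protocol. Groups of five to ten mice were inoculated intraperitoneally with about 10^6 tumor cells. Drug was given ip once daily for 9 consecutive days, starting 24 h after tumor implantation, over a range of dose levels. Toxicity was read as the average body weight change at the end of drug treatment.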

For data set [12], the system named is P388. As to the kind of experiment: Antitumor activity against mouse P388 cells allografted mouse assessed as host survival at 20 mg/kg, ip qd for 9 days relative to control. It counts as functional. The note with it: route intraperitoneal. Put shortly: as §2
Data set [13] has as its system Mus musculus. As to the kind of experiment: Toxicity in mouse L1210 cells allografted mouse at 50 mg/kg, ip qd for 9 days. Type of data set: organism-based. On the set-up: dose 50 mg/kg, route intraperitoneal. To be noted: in vivo, 216 h. Put shortly: (§5)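 Groups of five to ten mice were inoculated ip with about 10^6 L1210 cells and dosed once daily for 9 consecutive days beginning 24 h post-implantation. Toxicity was taken as the average body weight change at the end of drug treatment.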

Data set [14] deals with Mus musculus. Briefly: Toxicity in mouse L1210 cells allografted mouse at 60 mg/kg, ip qd for 9 days. Type of data set: organism-based. On the set-up: dose 60 mg/kg, route intraperitoneal. The note with it: in vivo, 216 h. In short, it runs like this:
as §5

Data set [15] has as its system L1210. Briefly: Antitumor activity against mouse L1210 cells allografted mouse assessed as host survival at 50 mg/kg, ip qd for 9 days relative to control. It counts as functional. To be noted: route intraperitoneal. In short, it runs like this:
as §2

The subject of data set [16] is P388. Briefly: Antitumor activity against mouse P388 cells allografted mouse assessed as host survival at 40 mg/kg, ip qd for 9 days relative to control. Type of data set: functional. The note with it: route intraperitoneal. Put shortly:
as §2

The test system of data set [17] is L1210. Briefly: Antitumor activity against mouse L1210 cells allografted mouse assessed as host survival at 60 mg/kg, ip qd for 9 days relative to control. It counts as functional. To be noted: route intraperitoneal. In short, it runs like this: as §2
Data set [18] concerns Mus musculus. As to the kind of experiment: Toxicity in mouse P388 cells allografted mouse at 60 mg/kg, ip qd for 9 days. It counts as organism-based. On the set-up: dose 60 mg/kg, route intraperitoneal. The note with it: in vivo, 216 h. In short, it runs like this:
as §4

For data set [19], the system named is Mus musculus. Briefly: Toxicity in mouse P388 cells allografted mouse at 40 mg/kg, ip qd for 9 days. It counts as organism-based. Also noted: dose 40 mg/kg, route intraperitoneal. The note with it: in vivo, 216 h. Put shortly:
as §4

As for `CN(C)/N=N/c1[nH]cnc1C(N)=O` [DACARBAZINE], the Activity in [1] is listed as -2.9%; in data set [5], 19.3%; in data set [7], -3.2%; in [8] it was -3%. For the same compound, the T/C was 150% in data set [2]; 167% in [3]; 109% in data set [4]; 76% in data set [6]; 105% in data set [9]. Further, the Survival was found to be 22.8 days in [4], 16 days in [6] and 22 days in data set [9].
Consider `CN(C)/N=N\c1ccnc2cc(I)ccc12`, for which the T/C stood at 127% in data set [10]; 117% in data set [12]; 107% in [15]; 130% in data set [16]; 131% in data set [17]. The Activity in data set [11] is on record as 10.8%; in [13], 4.9%; in data set [14], 2.9%; in data set [18] it was -5.2%; in data set [19], 5.7%.

As a reminder, the T/C is the result in the treated group divided by that in the control group, in per cent.

The values are drawn from ChEMBL document CHEMBL3244044, “Synthesis and antitumor activity of halogen-substituted 4-(3,3-dimethyl-1-triazeno)quinolines” (J Med Chem, 1978).
